Screens as filed in PubChem BioAssay.
ADAM10 inh: human ADAM10 inhibitors, primary screen, biochemical, QFRET, HTS | recombinant ADAM10, EDANS/DABCYL FRET peptide cleavage, 3 h | inhibition, % at 7 µM | 0.62% of 370,000 active | AID 720582, 2013;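 active = inhibition above a per-campaign cutoff equal to the mean of compounds falling between control-based bounds plus 3 SD, cut at about 20% in these data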;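 also: 0% = DMSO wells while the 100% control is not disclosed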
ADAM17 inh: ADAM17 inhibitors, primary screen, biochemical, QFRET. Disintegrin and metalloproteinase domain-containing protein 17 (Homo sapiens), P78536. recombinant ADAM17, EDANS/DABCYL FRET peptide cleavage. inhibition, % at 6.95 µM. 0.83% of 370,000 active;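 active = inhibition above the mean of compounds lying between control limits plus 3 SD, set per campaign, cut at about 8.5% in these data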;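 also: 0% = DMSO-only wells as the low control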
Target sequence (P78536 215-824 limits assumed): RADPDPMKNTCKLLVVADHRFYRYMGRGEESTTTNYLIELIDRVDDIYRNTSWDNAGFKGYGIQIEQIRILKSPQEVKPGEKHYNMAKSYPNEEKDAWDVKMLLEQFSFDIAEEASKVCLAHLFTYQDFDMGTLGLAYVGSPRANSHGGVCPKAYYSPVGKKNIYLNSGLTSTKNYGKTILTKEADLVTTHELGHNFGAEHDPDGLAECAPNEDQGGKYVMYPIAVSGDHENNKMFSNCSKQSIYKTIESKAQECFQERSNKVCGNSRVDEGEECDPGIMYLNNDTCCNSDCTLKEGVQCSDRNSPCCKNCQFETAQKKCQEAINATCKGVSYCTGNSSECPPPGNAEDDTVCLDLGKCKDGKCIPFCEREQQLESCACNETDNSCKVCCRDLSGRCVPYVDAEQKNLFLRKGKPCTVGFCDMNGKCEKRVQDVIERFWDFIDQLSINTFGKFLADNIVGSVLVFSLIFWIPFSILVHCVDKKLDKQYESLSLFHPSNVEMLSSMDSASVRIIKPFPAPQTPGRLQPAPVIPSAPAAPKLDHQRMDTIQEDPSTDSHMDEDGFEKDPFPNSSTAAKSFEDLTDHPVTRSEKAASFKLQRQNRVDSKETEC
MT1-MMP act inh: blockers of MT1-MMP proenzyme processing, primary screen, HT1080 RFP-PRO-GFP cells, GFP/RFP fluorescence; Matrix metalloproteinase-14 (Homo sapiens), P50281; GFP/RFP ratio change, % at 20 µM; GFP/RFP ratio fluorescence, overnight; percent of plate control window, DMSO zero; 0.061% of 360,000 active;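 active = GFP/RFP ratio change of at least 30% with cell ATP level not reduced by more than half and red fluorescence within 50% of control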
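Assay system: HT1080 cells carrying an RFP-PRO-GFP reporter | Dosing: Single dose of 20 µM compound, 1% DMSO final | Incubation: Cells overnight before dosing, compound overnight, 37 °C, 5% CO2 | Evaluation: GFP/RFP fluorescence ratio | Control set: DMSO and RFP-L50D-GFP cell wells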
MPTP inh: mitochondrial permeability transition pore inhibitors, primary screen, biochemical, isolated mouse mitochondria, absorbance. 1.4% of 360,000 active. Ca2+ swelling absorbance, 30 min. inhibition, % at 10 µM. AID 602449, 2012;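 active = inhibition of 50% or more, scaled per plate between neutral and stimulator controls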;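 also: 0% = DMSO wells given calcium and 100% = 1 mM EGTA wells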
SKN-1 block: suppressors of acrylamide-induced Pgst-4::GFP reporter in worms, primary screen, SKN-1 inhibitor project, whole organism, uHTS, GFP/RFP fluorescence ratio, strain VP596 | C. elegans VP596 Pgst-4::GFP/RFP ratio, 24 h | inhibition, % at 21.8 µM | 0.49% of 360,000 active | AID 624304, 2012;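 active = interference check ratio from 0.5 to 1.5 plus GFP to RFP signal ratio inhibition reaching or exceeding a fixed threshold, cut at about 30% in these data, passing the limit was not always enough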
GRIN3A LBD mod: binders of NR3A ligand-binding domain, primary screen, biophysical, differential scanning fluorimetry, uHTS. 2.5% of 340,000 active. AID 1259313, 2017. Tm shift relative to glycine control, % at 25 µM. NR3A LBD differential scanning fluorimetry, Tm shift; 0% = protein alone, 100% = glycine-bound protein. Glutamate receptor ionotropic, NMDA 3A (GRIN3A) ligand-binding domain;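 active = melting temperature shift of at least 10% of the positive control shift, at one fixed dose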
* = called active by the depositor. An excerpt weighted towards active compounds, which were near 4.7% of everything screened.

For Cc1ccc(S(=O)(=O)N2CCOCC2)cc1NC(=O)COC(=O)c1ccc(Br)cc1 the results were ADAM10 inh -9, ADAM17 inh -4, MT1-MMP act inh -1, MPTP inh -2, SKN-1 block 1 and GRIN3A LBD mod -3.
For Cc1cc2ccccc2n1CCNC(=O)C(C)(C)C the results were ADAM10 inh -16, ADAM17 inh -6, MT1-MMP act inh 26, MPTP inh -1, SKN-1 block 44 and GRIN3A LBD mod -4.
C=CCn1c(Cc2ccc(OC)cc2)nnc1SCC(N)=O was read as ADAM10 inh -1, ADAM17 inh -7, MT1-MMP act inh 1, MPTP inh 0, SKN-1 block -8 and GRIN3A LBD mod -1.
`Nc1sc2c(c1C(=O)NC1CCS(=O)(=O)C1)CCC2` (centres undefined) gave MT1-MMP act inh -3, MPTP inh 0, SKN-1 block 28 and GRIN3A LBD mod 0.
Screening COc1cc(CNc2ncnc3c2ncn3[C@H]2CN(Cc3cccc(C(F)(F)F)c3)C[C@@H](COC(C)=O)O2)cc(OC)c1OC returned ADAM10 inh 10, ADAM17 inh 6, MT1-MMP act inh -3, MPTP inh 2 and SKN-1 block 2.
`COC1=C(C)C(=O)C2=C(C1=O)C1C3CC4=C(C(=O)C(OC)=C(C)C4=O)C(CNC(=O)C(C)=O)N3C(C#N)C(C2)N1C` (centres undefined) gave ADAM10 inh -12, ADAM17 inh -5, MT1-MMP act inh -11, MPTP inh 1, SKN-1 block 7 and GRIN3A LBD mod 0.
Screening O=C(CSc1nnc(CN2CCOCC2)n1-c1ccc(Cl)cc1)N1CCc2ccccc21 returned ADAM10 inh -5, ADAM17 inh -2, MT1-MMP act inh -2, MPTP inh -4, SKN-1 block 42* and GRIN3A LBD mod -8.
CCS(=O)(=O)Nc1cccc(-c2cn3c(n2)SCC3)c1 was read as ADAM10 inh 7, ADAM17 inh -1, MT1-MMP act inh 1, MPTP inh 1, SKN-1 block -2 and GRIN3A LBD mod 1.
Screening Cc1ccc2nc(CSc3nc(C)ccc3C#N)[nH]c2c1 returned ADAM10 inh -369, ADAM17 inh -98, MT1-MMP act inh 2, MPTP inh -1, SKN-1 block 14 and GRIN3A LBD mod 29*.
For COc1ccc(NC(=O)NNC(=O)COc2ccc(Cl)cc2C)cc1OC the results were ADAM10 inh 7, ADAM17 inh 1, MT1-MMP act inh 0, MPTP inh -1, SKN-1 block 14 and GRIN3A LBD mod -3.
N#Cc1ccccc1OCC(O)CS(=O)(=O)c1ccccc1 (centres undefined) was read as ADAM10 inh -4, ADAM17 inh -1, MT1-MMP act inh 1, MPTP inh -2, SKN-1 block 53* and GRIN3A LBD mod 0.
For Nc1n[nH]c(N)c1N=Nc1cccc(C(F)(F)F)c1 the results were ADAM10 inh 10, ADAM17 inh 5, MT1-MMP act inh 0, MPTP inh 0, SKN-1 block -1 and GRIN3A LBD mod 20*.
For CCCCCC1CC(/C(C)=N/NC(N)=O)OC1=O (centres undefined) the results were ADAM10 inh -9, ADAM17 inh -5, MT1-MMP act inh 6, MPTP inh 17, SKN-1 block 6 and GRIN3A LBD mod 0.
Screening O=C(Nc1nc(-c2ccccc2)cs1)Nc1ccc(F)cc1F returned ADAM10 inh 6, ADAM17 inh 3, MT1-MMP act inh -6, MPTP inh 2, SKN-1 block 10 and GRIN3A LBD mod 2.
N/C(Cc1ccc([N+](=O)[O-])cc1)=N\OC(=O)c1ccccc1Br was read as ADAM10 inh -3, ADAM17 inh -2, MT1-MMP act inh -1, MPTP inh 1, SKN-1 block 13 and GRIN3A LBD mod 12*.
`CCOc1cc(C2C(C(=O)OC)=CN(Cc3ccc(Cl)cc3)C=C2C(=O)OC)ccc1O` gave ADAM10 inh -28, ADAM17 inh -12, MT1-MMP act inh -6, MPTP inh 4, SKN-1 block 10 and GRIN3A LBD mod 3.
CCOC(=O)c1c(C)oc2c1c(CN1CCN(C(=O)OCC)CC1)c(O)c1ccccc12 was read as ADAM10 inh 2, ADAM17 inh -2, MT1-MMP act inh 0, MPTP inh 0, SKN-1 block -1 and GRIN3A LBD mod 10*.
Screening N/C(=N\OC(=O)c1ccco1)c1cccc(Br)c1 returned ADAM10 inh 0, ADAM17 inh -5, MT1-MMP act inh 1, MPTP inh -2, SKN-1 block 57* and GRIN3A LBD mod -34.
O=c1[nH]c(S)c(/C=C2\C=Nc3ccccc32)s1 was read as ADAM10 inh 14, ADAM17 inh 7, MT1-MMP act inh -16, MPTP inh -1, SKN-1 block 4 and GRIN3A LBD mod 34*.
Screening CC(C)Sc1nsc2nc(=O)c(/C=C3\C=Nc4ccccc43)c(N)n12 returned ADAM10 inh 2, ADAM17 inh 0, MT1-MMP act inh -1, MPTP inh 35, SKN-1 block -11 and GRIN3A LBD mod 25*.
Screening Cc1cccc(N2C(=O)N3[C@H](c4ccc(Br)cc4)[C@@H]4C(=O)N(C(C)(C)C)C(=O)[C@@H]4[C@]3(Cc3ccc(Cl)cc3)C2=O)c1 returned ADAM10 inh 1, ADAM17 inh -2, MT1-MMP act inh 2, MPTP inh 0, SKN-1 block -17 and GRIN3A LBD mod 7.
`O=C(Nc1nc2ccccc2n1CCN1CCOCC1)c1ccc(Cl)cc1` gave ADAM10 inh -8, ADAM17 inh -2, MT1-MMP act inh 8, MPTP inh -1, SKN-1 block 1 and GRIN3A LBD mod -3.
For O=C(Nc1ccc(C(=O)N2CCCC2)cc1)c1ccccc1 the results were ADAM10 inh -14, ADAM17 inh -4, MT1-MMP act inh 5, MPTP inh 2, SKN-1 block 0 and GRIN3A LBD mod 1.
O=C(Nc1ccc(F)cc1)Nc1nnc(Cc2ccccc2)s1 was read as ADAM10 inh 2, ADAM17 inh 3, MT1-MMP act inh 0, MPTP inh 19, SKN-1 block 11 and GRIN3A LBD mod -3.
Screening O=C(CN1C(=O)C(=O)N(Cc2ccccc2)C1=O)Nc1ccc(OC(F)F)cc1 returned ADAM10 inh -7, ADAM17 inh -7, MT1-MMP act inh -1, MPTP inh 1, SKN-1 block -3 and GRIN3A LBD mod 16*.
For COc1ccc(NC(=O)c2cn(-c3ccccc3)nc2-c2cc3ccccc3o2)cc1 the results were ADAM10 inh -1, ADAM17 inh -2, MT1-MMP act inh -4, MPTP inh 2, SKN-1 block 30 and GRIN3A LBD mod 11*.
